The values below come from ChEMBL document CHEMBL4828730, “Gemfibrozil derivatives as activators of soluble guanylyl cyclase - A structure-activity study” (Eur J Med Chem, 2021).

Calls of active or inactive are those of the source. No cut-off for these calls is given here.

Test [1] concerns the target T1, Soluble guanylate cyclase alpha1/beta1 complex (Homo sapiens) (UniProt Q02153+Q02108). Briefly: (§1) Activation of full length human sGC alpha1/beta1 subunit containing heme in ferric state expressed in Sf9 insect cells using […] incubated for 15 mins by [32P]GTP assay. The procedure, abridged:
(§2)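 Reaction started at 37°C with 1 mM GTP/[α-32P]GTP for 15 min, then stopped by zinc carbonate precipitation. Single-dose test at 100 μM relative to vehicle; concentration-response gives EC50 as mean ± SD.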

Test [2] has as its target T2, Soluble guanylate cyclase alpha1/beta1 complex (Homo sapiens, UniProt Q02108+Q02153).
T2 sequence (Q02153 whole entry): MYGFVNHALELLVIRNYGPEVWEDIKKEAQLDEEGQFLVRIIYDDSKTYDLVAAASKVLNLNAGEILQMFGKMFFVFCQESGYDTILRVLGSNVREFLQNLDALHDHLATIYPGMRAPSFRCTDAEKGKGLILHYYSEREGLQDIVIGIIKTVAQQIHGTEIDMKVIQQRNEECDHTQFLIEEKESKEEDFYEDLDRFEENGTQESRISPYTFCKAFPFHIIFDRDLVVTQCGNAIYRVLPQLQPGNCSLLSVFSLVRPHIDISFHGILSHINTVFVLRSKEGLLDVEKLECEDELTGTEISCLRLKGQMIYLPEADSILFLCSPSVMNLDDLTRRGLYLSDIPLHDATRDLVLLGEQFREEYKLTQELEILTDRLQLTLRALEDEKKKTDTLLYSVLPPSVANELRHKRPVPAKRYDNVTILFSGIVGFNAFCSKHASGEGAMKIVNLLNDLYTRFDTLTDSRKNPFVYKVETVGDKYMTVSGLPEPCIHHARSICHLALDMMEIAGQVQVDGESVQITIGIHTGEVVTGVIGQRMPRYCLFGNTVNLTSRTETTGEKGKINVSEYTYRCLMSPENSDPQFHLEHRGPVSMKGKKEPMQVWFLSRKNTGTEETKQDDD
T2 sequence (Q02108 whole entry): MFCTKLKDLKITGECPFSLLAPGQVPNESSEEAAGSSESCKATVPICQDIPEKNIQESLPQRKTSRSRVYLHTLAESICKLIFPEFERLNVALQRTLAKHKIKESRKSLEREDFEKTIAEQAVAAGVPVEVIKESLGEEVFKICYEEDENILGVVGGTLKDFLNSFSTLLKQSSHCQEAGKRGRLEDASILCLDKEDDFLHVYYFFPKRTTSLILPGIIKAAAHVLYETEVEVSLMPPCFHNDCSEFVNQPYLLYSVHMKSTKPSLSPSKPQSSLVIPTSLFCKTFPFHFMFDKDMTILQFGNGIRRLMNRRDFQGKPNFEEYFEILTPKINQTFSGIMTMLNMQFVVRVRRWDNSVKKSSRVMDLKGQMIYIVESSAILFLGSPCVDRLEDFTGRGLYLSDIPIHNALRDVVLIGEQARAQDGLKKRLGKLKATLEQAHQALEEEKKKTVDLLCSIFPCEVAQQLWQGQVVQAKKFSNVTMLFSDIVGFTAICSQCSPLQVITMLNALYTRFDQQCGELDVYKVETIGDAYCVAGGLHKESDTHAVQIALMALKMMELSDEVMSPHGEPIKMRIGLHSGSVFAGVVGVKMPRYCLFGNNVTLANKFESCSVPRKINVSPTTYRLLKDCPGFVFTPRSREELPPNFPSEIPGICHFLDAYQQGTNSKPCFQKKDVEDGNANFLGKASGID
The test is described as §1. The method, boiled down: as §2

The next test has as its system Thoracic aorta. The test is described as follows: Vasodilation activity in C57Bl6 mouse thoracic aorta assessed as inhibition of phenylephrine-induced contractions. It counts as functional, tissue-based. The settings on record: for minimal effective concentration: read-out: MEC. The method, boiled down: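 Isolated mouse aortic rings on a wire myograph, equilibrated 80 min in carbogen-gassed Krebs-Henseleit pH 7.4. Rings were precontracted with 500 nM phenylephrine plus 100 nM 5-hydroxytryptamine to submaximal tension, then given cumulative compound doses while isometric tension was recorded. IC50 was derived by nonlinear regression.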

Test [3] deals with T1, Soluble guanylate cyclase alpha1/beta1 complex (Homo sapiens). Briefly: Activation of full length human sGC alpha1/beta1 subunit containing heme in ferric state expressed in Sf9 insect cells using […] incubated for 15 mins at 100 uM incubated for 10 mins by [32P]GTP assay relative to control. To be noted: filed as activator. The method, boiled down:
as §2

`CC(=O)N(CCCC(C)(C)C(=O)O)c1cc(C)ccc1C`: the result in test [1] was inactive.
In the case of `Cc1ccc(C)c(NCCCC(C)(C)C(=O)O)c1`, in test [2], the concentration for a half-maximal effect (EC50) was 50 µM. In the test on Thoracic aorta, the IC50 is 721 µM and the minimal effective concentration came out at 100 µM. For the same compound, the fold change (FC) in test [3] came out at 2.9.
On to `CCCCNC(=O)C(C)(C)CCCOc1cc(C)ccc1C`, for which the result in test [1] was inactive.
In the case of `CCCC(=O)N(CCCC(C)(C)C(=O)O)c1cc(C)ccc1C`, the outcome in test [1] was inactive.
For the compound `Cc1ccc(C)c(N(CCCC(C)(C)C(=O)O)C(=O)CCCCC(=O)N(CCCC(C)(C)C(=O)O)c2cc(C)ccc2C)c1`, in test [2], the EC50 was found to be 119 µM. For the same compound, in the test with Thoracic aorta, the IC50 worked out at 261 µM and the minimal effective concentration is 10 µM. In addition, the fold change (FC) in test [3] amounted to 2.2.
Take `CCC(CCCOc1cc(C)ccc1C)C(=O)O` (stereo not given): the outcome in test [1] was inactive.
As to `Cc1ccc(C)c(OCCCC(C)(C)C(=O)NCCNC(=O)C(C)(C)CCCOc2cc(C)ccc2C)c1`, the result in test [1] was inactive.
`Cc1ccc(C)c(OCCCCC(=O)O)c1`: the EC50 in test [2] stood at 707 µM. For the same compound, in the test on Thoracic aorta, the IC50 was determined as 812 µM and the minimal effective concentration turned out to be 100 µM. Also, the fold change (FC) in test [3] came out at 2.9.
With `Cc1ccccc1OCCCC(C)(C)C(=O)O`, the result in test [1] was inactive.
In turn, `Cc1ccc(C)c(OCCCCCC(=O)O)c1` had an EC50 in test [2] of 389 µM. For the same compound, in the test with Thoracic aorta, the IC50 was above 1000 µM and the minimal effective concentration was found to be 300 µM. Further, the fold change (FC) in test [3] came out at 2.1.
For `Cc1ccc(C)c(OCC(=O)O)c1`, the result in test [1] was inactive.
For `Cc1ccc(C(C)C)c(OCCCC(C)(C)C(=O)O)c1`, in test [2], it took 166 µM to reach a half-maximal effect (EC50). Besides, in the test with Thoracic aorta, the IC50 was 71 µM and the minimal effective concentration came out at 10 µM. In test [3], this compound showed a fold change (FC) of 2.6.
As for `Cc1ccc(C)c(OCCCC(C)(C)C(N)=O)c1`, in test [1], the result was inactive.
As to `CNC(=O)C(C)(C)CCCOc1cc(C)ccc1C`, the outcome in test [1] was inactive.
The same measure, in the same setting: the same measure for `CCCCCCNC(=O)C(C)(C)CCCOc1cc(C)ccc1C`: “inactive”.
`CCCCCCC(CCCOc1cc(C)ccc1C)C(=O)O` (stereo not given) yielded an EC50 in test [2] of 128 µM. Also, in the test on Thoracic aorta, the IC50 was found to be 45 µM and the minimal effective concentration was found to be 10 µM. The same compound gave a fold change (FC) in test [3] of 4.1.
Regarding `CCNC(=O)C(C)(C)CCCOc1cc(C)ccc1C`, the result in test [1] was inactive.
In the case of `O=C(O)CCCCCSc1ccccc1`, the result in test [1] was inactive.
The same measure, in the same setting: the same measure for `Cc1ccc(C)c(OCCCC(C)(C)C(=O)NCCCCCCNC(=O)C(C)(C)CCCOc2cc(C)ccc2C)c1`: “inactive”.
For `Cc1ccc(C)c(OCCCC(C)(C)C(=O)O)c1` [GEMFIBROZIL], the EC50 in test [2] was found to be 624 µM. For the same compound, in the test with Thoracic aorta, the IC50 came out at 310 µM and the minimal effective concentration stood at 30 µM. Also, the fold change (FC) in test [3] was 4.
In the case of `CCCCCC(=O)N(CCCC(C)(C)C(=O)O)c1cc(C)ccc1C`, in test [1], the result was inactive.
For `Cc1ccc(C)c(OCCCC(=O)O)c1`, the outcome in test [1] was inactive.
On the same count and under the same terms, the same measure for `Cc1ccc(C)c(OCCCC(C)(C)C(=O)NCCCCNC(=O)C(C)(C)CCCOc2cc(C)ccc2C)c1`: “inactive”; for `O=C(O)CCCCCOc1ccccc1`: “inactive”.

In general, EC50 refers to the concentration needed to bring the measured effect to its halfway point. Low values mean higher potency in that assay, high ones lower potency in that assay. As usually defined, the IC50 is the point on the concentration scale where inhibition reaches its midpoint.
